Test results published in ChEMBL document CHEMBL1123487, “Zwitterionic 3'-O-acyl derivatives of thymidine 5'-phosphate as potential sources of intracellular thymidine 5'-phosphate in cells in culture” (J Med Chem, 1986).
Values joined by “and” are separate entries in the source; they are usually repeats but may differ in a detail not shown here. Equal entries are not always repeated.

Tests used:
[1] = Compound was evaluated for the Hydrolysis rate in aqueous 50 mM Potassium Phosphate; assay type: ADME; details: aqueous potassium phosphate buffer
Outline: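 5 mM ester in aqueous 50 mM potassium phosphate, pH 7.6, held at 37 °C. Release of free nucleotide followed by paper electrophoresis at pH 3.6 (thymidine release by silica TLC, UV inspection). log(residual ester) plotted against time; t1/2 read graphically from the linear pseudo-first-order plot.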

[2] = test system: L929; experiment: Stimulation of DNA synthesis in L929 cells in the presence of 5'-NH2-dT; assay type: functional, Mus musculus
[3] = test system: L929; experiment: Rate of incorporation of [3H]-dC into DNA in mouse L929 cells at 10e-4 concentration; units=cpm/hx 5*10e5 cells; assay type: functional
[4] = test system: L929; experiment: Stimulation of DNA synthesis in L929 cells in the absence of 5'-NH2-dT; assay type: functional, Mus musculus
Outline: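 L929 cells blocked 3 h with aminopterin medium. 5'-NH2-dT (1.0 mM) was left out of the 2 h recovery medium that held the compound. Labelled with [3H]-dC 1 μCi/mL; TCA-insoluble incorporation (cpm/h per 5×10^5 cells) compared with parallel control cultures.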

[5] = test system: LM; experiment: Effect on DNA synthesis in mouse LM(TK-) cells blocked in DNA synthesis with Aminopterin at 10e-4 M; assay type: functional
Outline: (§1)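 LM(TK-) mouse fibroblasts, 5×10^5 or 1×10^6 per 6-cm dish, grown overnight in DMEM/10% FBS at 37 °C, 5% CO2. Blocked 3 h in medium with heat-inactivated serum, aminopterin 1 μg/mL, glycine and hypoxanthine 15 μg/mL each, no 5'-NH2-dT. Compounds diluted from 10 mM stocks in 50% ethanol-water; controls got vehicle. Recovery 2 h, then [3H]-dC 1 μCi/mL for 1–3 h. Cold 5% TCA-insoluble counts in duplicate; enhancement = rate with compound / rate in parallel controls.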

[6] = test system: LM; experiment: Effect (10e-3 M) on DNA synthesis in mouse LM(TK-) cells blocked in DNA synthesis with Aminopterin; assay type: functional; outline: as §1
[7] = test system: LM; experiment: Effect (10e-4 M) on DNA synthesis in mouse LM(TK-) cells blocked in DNA synthesis with Aminopterin; assay type: functional; outline: as §1
[8] = test system: LM; experiment: Effect (10e-5 M) on DNA synthesis in mouse LM(TK-) cells blocked in DNA synthesis with Aminopterin; assay type: functional; outline: as §1
[9] = test system: L929; experiment: Rate of incorporation of [3H]dC into DNA in mouse L929 cells at 10e-4 concentration; units=cpm/hx 5*10e5 cells; assay type: functional
[10] = test system: L929; experiment: Rate of incorporation of [3H]dC into DNA in mouse L929 cells at 10e-6 concentration; units=cpm/hx 5*10e5 cells; assay type: functional
Outline: (§2)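 L929 cells seeded at 5×10^5 or 1×10^6 per dish in DMEM/10% FBS, overnight at 37 °C, 5% CO2. Blocked 3 h in medium with heat-inactivated serum, aminopterin 1 μg/mL, glycine and hypoxanthine 15 μg/mL each, and 1.0 mM 5'-NH2-dT. Test agent in the same medium for 2 h, then 1 μCi/mL [3H]dC for 1–3 h. Cold 5% TCA-insoluble counts in duplicate, scaled to cell counts.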

[11] = test system: L929; experiment: Rate of incorporation of [3H]dC into DNA in mouse L929 cells at 10e-5 concentration; units=cpm/hx 5*10e5 cells; assay type: functional; outline: as §2
[12] = test system: LM; experiment: Effect (10e-6 M) on DNA synthesis in mouse LM(TK-) cells blocked in DNA synthesis with Aminopterin; assay type: functional
Outline: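 LM(TK-) fibroblasts seeded and cultured overnight. Blocked 3 h in heat-inactivated-serum medium with aminopterin 1 μg/mL, glycine and hypoxanthine 15 μg/mL, no 5'-NH2-dT. Compound diluted from 10 mM stock in 50% ethanol-water and applied 2 h. Then [3H]dC 1 μCi/mL; acid-insoluble radioactivity measured in duplicate. Effect expressed as incorporation rate relative to parallel vehicle controls.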

## CC[N+](CC)(CC)CCCC[N+](CC)(CC)CCCCC(=O)O[C@H]1C[C@H](n2cc(C)c(=O)[nH]c2=O)O[C@@H]1CO.[Cl-].[Cl-]
[1]
  half-life: 3.62 days

## CCN(CC)CC[N+](CC)(CC)CCCC(=O)O[C@H]1C[C@H](n2cc(C)c(=O)[nH]c2=O)O[C@@H]1COP(=O)([O-])O
[1]
  half-life: 1.17 days

## CC[N+](CC)(CC)CC[N+](CC)(CC)CCCCC(=O)O[C@H]1C[C@H](n2cc(C)c(=O)[nH]c2=O)O[C@@H]1COP(=O)([O-])[O-]
[2]
  Incorporation rate: 808 c.p.m. hr-1
[3]
  Incorporation rate: 673 c.p.m. hr-1 and 1103 c.p.m. hr-1
[4]
  Incorporation rate: 5462 c.p.m. hr-1
[5]
  Incorporation rate: 171 c.p.m. hr-1

## CC[N+](CC)(CC)CCC[N+](CC)(CC)CCCCC(=O)O[C@H]1C[C@H](n2cc(C)c(=O)[nH]c2=O)O[C@@H]1COP(=O)([O-])[O-]
[1]
  half-life: 3 days

## CCN(CC)CCC[N+](CC)(CC)CCCCC(=O)O[C@H]1C[C@H](n2cc(C)c(=O)[nH]c2=O)O[C@@H]1COP(=O)([O-])O
[3]
  Incorporation rate: 605 c.p.m. hr-1 and 504 c.p.m. hr-1
[1]
  half-life: 3.08 days

## Cc1cn([C@H]2C[C@H](O)[C@@H](COP(=O)(O)O)O2)c(=O)[nH]c1=O [THYMIDINE MONOPHOSPHATE]
[6]
  Incorporation rate: 596 c.p.m. hr-1 and 668 c.p.m. hr-1 and 837 c.p.m. hr-1
[7]
  Incorporation rate: 381 c.p.m. hr-1 and 295 c.p.m. hr-1
[8]
  Incorporation rate: 323 c.p.m. hr-1 and 256 c.p.m. hr-1

## CC[N+](CC)(CC)CCCC[N+](CC)(CC)CCCCC(=O)O[C@H]1C[C@H](n2cc(C)c(=O)[nH]c2=O)O[C@@H]1COP(=O)([O-])[O-]
[2]
  Incorporation rate: 1135 c.p.m. hr-1
[7]
  Incorporation rate: 204 c.p.m. hr-1 and 147 c.p.m. hr-1
[3]
  Incorporation rate: 1356 c.p.m. hr-1 and 1299 c.p.m. hr-1
[4]
  Incorporation rate: 7462 c.p.m. hr-1
[1]
  half-life: 3.54 days

## CCN(CC)CCCC[N+](CC)(CC)CCCCC(=O)O[C@H]1C[C@H](n2cc(C)c(=O)[nH]c2=O)O[C@@H]1COP(=O)([O-])O
[9]
  Incorporation rate: 782 c.p.m. hr-1 and 821 c.p.m. hr-1

## CC(=O)O[C@H]1C[C@H](n2cc(C)c(=O)[nH]c2=O)O[C@@H]1CO
[1]
  half-life: 5.62 days

## CCN(CC)CC[N+](CC)(CC)CCCC(=O)O[C@H]1C[C@H](n2cc(C)c(=O)[nH]c2=O)O[C@@H]1CO.Cl.[Cl-]
[1]
  half-life: 1.17 days

## Cc1cn([C@H]2C[C@H](O)[C@@H](CO)O2)c(=O)[nH]c1=O [DOXRIBTIMINE]
[6]
  Incorporation rate: 213 c.p.m. hr-1
[10]
  Incorporation rate: 465 c.p.m. hr-1
[11]
  Incorporation rate: 2937 c.p.m. hr-1
[7]
  Incorporation rate: 228 c.p.m. hr-1 and 251 c.p.m. hr-1
[12]
  Incorporation rate: 185 c.p.m. hr-1
[3]
  Incorporation rate: 28200 c.p.m. hr-1
[8]
  Incorporation rate: 204 c.p.m. hr-1
